# SKKanGAS inh = inhibitors of SKKanGAS S. pyogenes growth in kanamycin (SK-promoter or general growth effect); inhibition, % at 7.5 µM; BacTiter-Glo, 6 h; AID 1662; 300,000 compounds, 1.3% hits;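 active = mean replicate score, as percent of positive control median, at least 50; inconclusive = mean below 50 but one replicate at or above 50; inactive = mean and every replicate below 50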;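 note: strain carries kanamycin resistance gene driven by streptokinase promoter and grows in 40 µg/ml kanamycin; loss of luminescence reflects streptokinase promoter inhibition or plain growth inhibition; 0% = median of DMSO wells and 100% = positive control at its reference dose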
# Lmaj promast = inhibitors of Leishmania major promastigote growth. Leishmania major promastigotes, resazurin fluorescence viability. inhibition, % at 10 µM. 200,000 compounds, 9% hits; in the data active = inhibition above about 50%;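 note: promastigotes grown with compound for 44 hours at 28 °C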
# T cruzi inh = T. cruzi replication inhibition. AID 1885. inhibition, % (no concentration beside the values). T. cruzi beta-gal in NIH3T3, luminescence, 90 h. 300,000 compounds, 1.4% hits;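 active = mean inhibition across valid replicates above about 55%, limit read from the data; inconclusive = mean below that limit but half or more replicates reach it; inactive = mean below it, under half of replicates reach it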;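 note: signal also drops with host cell toxicity which is not excluded here; 0% = plate median of DMSO wells and 100% = zero luminescence signal; higher percent means less beta-gal luminescence so fewer parasites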
#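 Material: NIH/3T3 host cells with β-galactosidase reporter T. cruzi; Input: 5,000 host fibroblasts per well; Medium: DMEM, 2% fetal bovine serum; Compound: 50 nL DMSO compound solution per well; Schedule: 3 h host attachment, then at least 90 h co-culture; Detection: luminescent β-galactosidase signal after 60 min lysis.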
# Beta apoptosis = beta cell apoptosis inhibition; 300,000 compounds, 0.8% hits; protection from apoptosis, % (test concentration not listed); INS-1E cytokine-induced death, ATP luminescence, 48 h; percent of positive-control rescue, neutral wells zero;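 active = Every replicate reaches about 75%, or at least half do and their mean reaches it too, limit read from the data; inconclusive = At least half of replicates reach the limit but their mean does not; inactive = Under half of replicates reach the limit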;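 note: 0% = cytokine-treated negative control wells and 100% = positive control rescue; higher means more ATP so stronger rescue from cytokine killing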
# Mdm2 MdmX PPI = inhibitors of human Mdm2/MdmX interaction | 330,000 compounds, 3% hits | O15151+Q00987 | inhibition, % at 8 µM | SaOS-2 split-luciferase Mdm2/MdmX complementation, luminescence;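 active = inhibition of at least 50% at 8 µM in the primary screen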
# Target sequence (O15151 whole entry, looked up): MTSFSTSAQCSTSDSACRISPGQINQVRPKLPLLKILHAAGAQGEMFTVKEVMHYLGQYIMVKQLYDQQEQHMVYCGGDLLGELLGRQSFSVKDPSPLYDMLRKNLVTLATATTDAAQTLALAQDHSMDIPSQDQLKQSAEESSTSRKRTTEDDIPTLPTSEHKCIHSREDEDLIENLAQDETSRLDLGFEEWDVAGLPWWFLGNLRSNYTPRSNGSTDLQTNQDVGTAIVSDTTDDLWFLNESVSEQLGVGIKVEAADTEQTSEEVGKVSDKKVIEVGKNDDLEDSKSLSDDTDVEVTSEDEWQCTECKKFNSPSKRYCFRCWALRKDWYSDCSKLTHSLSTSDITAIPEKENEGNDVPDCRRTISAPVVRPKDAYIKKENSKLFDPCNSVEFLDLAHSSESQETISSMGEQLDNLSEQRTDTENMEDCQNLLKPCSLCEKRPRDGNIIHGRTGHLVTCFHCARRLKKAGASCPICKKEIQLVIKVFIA
# Target sequence (Q00987 whole entry, looked up): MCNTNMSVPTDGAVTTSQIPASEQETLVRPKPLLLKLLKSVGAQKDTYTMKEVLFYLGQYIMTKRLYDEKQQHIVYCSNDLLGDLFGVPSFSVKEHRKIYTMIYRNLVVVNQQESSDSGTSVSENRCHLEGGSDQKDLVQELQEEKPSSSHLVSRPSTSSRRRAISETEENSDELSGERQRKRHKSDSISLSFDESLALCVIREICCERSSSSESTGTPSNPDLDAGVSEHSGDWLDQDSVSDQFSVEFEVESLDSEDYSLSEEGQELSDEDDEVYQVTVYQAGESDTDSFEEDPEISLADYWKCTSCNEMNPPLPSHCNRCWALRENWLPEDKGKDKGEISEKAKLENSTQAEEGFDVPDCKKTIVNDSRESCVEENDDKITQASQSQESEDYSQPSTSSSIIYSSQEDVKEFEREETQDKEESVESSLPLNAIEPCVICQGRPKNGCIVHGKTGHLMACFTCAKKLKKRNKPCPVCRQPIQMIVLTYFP
# CSC inhib = blocks cancer stem cells; cancer stem cell-like cells viability, luminescence; inhibition, % at 7.5 µM; 300,000 compounds, 1.1% hits; in the data active = inhibition above about 75%; inconclusive = no clear call, values can overlap the other calls; tested in HMLE shEcad cells
# * hit, by the source's call; ? = inconclusive; · = no result given. Only some compounds are listed: those with a hit (about 9.4% of all), similar ones and a draw of the others.
SMILES,SKKanGAS inh,Lmaj promast,T cruzi inh,Beta apoptosis,Mdm2 MdmX PPI,CSC inhib
Cc1ccc(OCC(=O)Nc2ccc3c(c2)OCO3)c([N+](=O)[O-])n1,3,55*,-8,-5,-8,-18
CSc1ccc(Cl)c(C(=O)OCC(=O)N2CCN(c3ccccc3)CC2)c1,·,·,·,·,21,·
Cc1ccccc1N(CC(=O)NCCc1ccccc1)C(=O)c1ccc(N2CCCC2)nc1,-5,61*,5,·,5,-6
CC(C)(C)C1CC=C2C(C#N)=C(N)C(C#N)(C#N)C(c3cccs3)C2C1 (stereo not given),54*,33,36,-5,3,-3
CCOc1ccc(C(=O)NN2CCOCC2)cc1,-2,·,-6,-2,25,-2
Cc1ccc(CNC(=O)c2ccc(N3CCC4(CC3)CC(c3ccccc3)=NO4)c([N+](=O)[O-])c2)cc1,13,·,48,14,-10,5
Cc1ccc(C(=O)Nc2ccc(N3CCCCC3)cc2)cc1,·,·,·,-1,-81,·
O=C(CNC(=O)c1ccccc1F)NCCc1ccccc1F,·,·,·,0,-7,·
O=C1C=CC2C(c3ccc4c(c3)OCO4)CC1N2Cc1ccccc1 (stereo not given),-1,100*,2,·,28,10
Cc1cc(N2CCN(C)CC2)nc2ccc(NC(=S)N3CCN(c4ccc(Cl)cc4)CC3)cc12,-5,100*,61*,9,35,109*
CCc1sc(N(C(=O)Cc2ccccc2)c2ccc(F)cc2)nc1-c1ccccc1,55*,3,2,9,1,47
Cc1ccccc1CCN(C(=O)CN1C(=O)c2ccccc2S1(=O)=O)C(C(=O)NCC1CCCO1)c1ccncc1 (stereo not given),-10,60*,-8,1,-13,2
CCOC(=O)C1=C(COC(=O)C2CC(=O)N(CCc3ccccc3)C2)NC(=O)NC1C (stereo not given),·,·,·,-2,19,0
Cc1ccc2nc(NC(=O)c3ccc(NS(=O)(=O)c4cccs4)cc3)sc2c1,62*,15,4,-5,-56,104*
CC(=O)Nc1ccc(S(=O)(=O)N[C@@H](C)C(=O)NC2CCCc3ccccc32)cc1 (stereo not given in full),·,·,·,-2,11,-4
FC(F)(F)c1cccc(N2CCN(Cc3ccoc3)CC2)c1,0,93*,22,2,-15,40
O=C(Cc1ccccc1)Nc1ncccn1,5,·,-4,2,16,-5
Cc1cccc(C(=O)NC(=S)NNC(=O)c2cccs2)c1,51*,-6,-11,6,39,5
CCN(CC)S(=O)(=O)c1cccc(C(=O)Nc2nc3cc4c(cc3s2)OCCO4)c1,71*,93*,30,6,28,39
COc1ccc2c(c1)C=C(CN1CCN(Cc3ccccc3C)C(CCO)C1)CO2 (stereo not given),3,·,55*,-1,19,20
CCn1c(=O)c(C(=O)NNC(=O)c2ccccc2Br)c(O)c2ccccc21,90*,·,-5,1,37,·
Cc1sc2ncn(CC(=O)N3CCC(C(N)=O)CC3)c(=O)c2c1S(=O)(=O)N1CCOCC1,-3,·,-8,-1,25,-11
CN=Cc1nc(-c2ccccc2)oc1O,0,-6,-13,2,-12,2
COc1ccc([C@H]2CC(=O)C=C(c3cccc(OC)c3OC)C2)cc1OC,·,·,·,-3,18,14
Nc1ccc2nc(N3CCOCC3)sc2c1,-5,7,76*,15,-20,-5
SMILES,SKKanGAS inh,Lmaj promast,T cruzi inh,Beta apoptosis,Mdm2 MdmX PPI,CSC inhib
Cc1ccc2ccc(C(Nc3cccc(C(F)(F)F)c3)c3cccnc3)c(O)c2n1 (stereo not given),65*,100*,48,5,7,4
CCN1CCN(Cc2c(O)ccc3c2O/C(=C\C=C\c2ccccc2OC)C3=O)CC1,9,69*,4,2,-6,2
Cc1ccc(S(=O)(=O)N(C)C)cc1NC(=O)CSc1nncs1,-2,·,-5,0,6,·
CCOc1ccc(C(=O)NC(C(=O)NCCc2ccc(OC(F)F)cc2)C(C)C)cc1 (stereo not given),-2,·,-2,0,-17,14
CCOC(=O)c1c(CSc2ccc(C)cc2)n(C)c2cc(Br)c(O)c(CN(C)C)c12,16,71*,42,3,31,97*
CC1CCC(CN2C(Nc3ccccc3)=NC[C@@H]2Cc2ccccc2)CC1 (stereo not given in full),·,·,·,-9,47,10
O=C(Nc1ccc(F)cc1)C1=CC(=O)N2CCN=C2S1,-5,-5,-4,-8,-10,-3
Cc1nc(C(=O)NC2CCOCC2)sc1C1(C)CC(c2cccc([N+](=O)[O-])c2)=NO1 (stereo not given),3,·,4,1,34,-7
Clc1ccc(OCCN2CCCCC2)cc1Cl,-1,79*,41,0,-10,19
CCCCC[n+]1ccn(C2=C([O-])c3ccccc3C(=O)/C2=N\S(=O)(=O)c2ccc(Cl)cc2)c1,73*,·,46,109*,31,17
CCCCOc1ncnc2c1[nH]c1ccccc12,1,57*,15,61,16,-6
Cn1c(C(=O)OC(C(=O)NC2CCCC2)c2cccnc2)cc2sccc21 (stereo not given),-3,98*,65*,·,8,·
COC(=O)/C(=C\Nc1ccc(OC)cc1)NC(=O)c1ccc(Cl)cc1Cl,5,-7,-11,-1,16,2
CCOc1ccc(S(=O)(=O)N2CCN(c3ccc(C)cc3C)CC2)cc1,8,-6,21,-7,24,9
c1ccc(COc2ccc(OCCCn3cncn3)cc2)cc1,-1,-6,5,1,-155,11
Nc1nc(Nc2ccccc2F)nc(N2CCOCC2)c1[N+](=O)[O-],1,·,-8,-2,-7,-16
N#Cc1c(-c2ccc(Cl)cc2)ccnc1N1CCOCC1,-1,-7,0,9,-54,3
CCOC(=O)N/N=C(/c1ccccc1)C1CCCCC1,-3,6,-3,-2,3,-6
CCC1=Nc2cc(C(=O)NCc3cccnc3)ccc2Sc2ccc(C)cc21,6,·,17,10,43,?
CCN1CCN(CCCCSc2ccccc2)CC1,-9,78*,39,-4,4,45
S=C(NCCc1ccccc1)N/N=C/c1c(Cl)cccc1Cl,-1,-8,-10,-4,4,7
COc1cccc(-c2cc(=O)c3cc(NC(=O)c4ccc(Cl)cc4)ccc3[nH]2)c1,1,-6,-12,-7,43,-27
O=C(CNC(=O)c1ccccc1F)OCC(=O)c1ccc(Cl)s1,-10,·,1,-2,19,-4
O=C(Nc1cccc([N+](=O)[O-])c1)Nc1ccc2c(c1)OCCO2,-20,-2,16,5,-130,-6

# Screening results (PubChem BioAssay)
